Measured values as given in ChEMBL document CHEMBL3739417, “Synthesis and biological evaluation of novel 4,5-disubstituted 2H-1,2,3-triazoles as cis-constrained analogues of combretastatin A-4” (2015).

Experiments:
Format in all cases: functional
[1] = system: K562; test: Growth inhibition of human K562 cells after 48 hrs by sulforhodamine B assay; conditions: K562, 48 h
Outline: (§1)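 NCI-60 panel screen by SRB assay (Rubinstein method). Percentage growth taken from optical density of SRB colour, read before and 48 hrs after exposure to compound or vehicle control. All analogues first screened at 10^-5 M. Analogues giving 60% growth inhibition at that level in at least eight lines then went to a five-concentration dose-response study.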

[2] = system: ACHN; test: Growth inhibition of human ACHN cells after 48 hrs by sulforhodamine B assay; outline: as §1
[3] = system: CAKI-1; test: Growth inhibition of human CAKI-1 cells after 48 hrs by sulforhodamine B assay; conditions: CAKI-1, 48 h; outline: as §1
[4] = Growth inhibition of human HOP62 cells after 48 hrs by sulforhodamine B assay; conditions: HOP-62, 48 h; outline: as §1
[5] = Growth inhibition of human IGROV1 cells after 48 hrs by sulforhodamine B assay; conditions: IGROV-1, 48 h; outline: as §1
[6] = system: NCI-H460; test: Growth inhibition of human NCI-H460 cells after 48 hrs by sulforhodamine B assay; conditions: NCI-H460, 48 h; outline: as §1
[7] = Growth inhibition of human PC3 cells after 48 hrs by sulforhodamine B assay; conditions: PC-3, 48 h; outline: as §1
[8] = Growth inhibition of human HL-60(TB) cells after 48 hrs by sulforhodamine B assay; conditions: HL-60, 48 h; outline: as §1
[9] = system: MCF7; test: Growth inhibition of human MCF7 cells after 48 hrs by sulforhodamine B assay; conditions: MCF7, 48 h; outline: as §1
[10] = system: 786-0; test: Growth inhibition of human 786-0 cells after 48 hrs by sulforhodamine B assay; conditions: 786-0, 48 h; outline: as §1
[11] = Growth inhibition of human COLO205 cells after 48 hrs by sulforhodamine B assay; conditions: COLO 205, 48 h; outline: as §1
[12] = system: SK-MEL-5; test: Growth inhibition of human SK-MEL-5 cells after 48 hrs by sulforhodamine B assay; conditions: SK-MEL-5, 48 h; outline: as §1
[13] = system: HT-29; test: Growth inhibition of human HT-29 cells after 48 hrs by sulforhodamine B assay; conditions: HT-29, 48 h; outline: as §1
[14] = Growth inhibition of human SF268 cells after 48 hrs by sulforhodamine B assay; conditions: SF-268, 48 h; outline: as §1
[15] = system: NCI-H23; test: Growth inhibition of human NCI-H23 cells after 48 hrs by sulforhodamine B assay; conditions: NCI-H23, 48 h; outline: as §1
[16] = Growth inhibition of human DU145 cells after 48 hrs by sulforhodamine B assay; conditions: DU-145, 48 h; outline: as §1
[17] = system: A498; test: Growth inhibition of human A498 cells after 48 hrs by sulforhodamine B assay; conditions: A498, 48 h
Outline: (§2)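 NCI-60 sulforhodamine B screen. Compounds were first tested at a single dose of 10⁻⁵ M; hits, defined as ≥60% growth inhibition in at least eight lines, went on to a five-concentration dose–response. SRB optical density was read before and 48 h after exposure to compound or vehicle. Percentage growth was calculated from OD.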

[18] = Growth inhibition of human HOP92 cells after 48 hrs by sulforhodamine B assay; conditions: HOP-92, 48 h; outline: as §1
[19] = system: U-251; test: Growth inhibition of human U251 cells after 48 hrs by sulforhodamine B assay; conditions: U-251, 48 h; outline: as §1
[20] = system: A549; test: Growth inhibition of human A549/ATCC cells after 48 hrs by sulforhodamine B assay; conditions: A549, 48 h; outline: as §1
[21] = system: MDA-MB-231; test: Growth inhibition of human MDA-MB-231 cells after 48 hrs by sulforhodamine B assay; conditions: MDA-MB-231, 48 h; outline: as §1
[22] = system: MDA-MB-468; test: Growth inhibition of human MDA-MB-468 cells after 48 hrs by sulforhodamine B assay; conditions: MDA-MB-468, 48 h; outline: as §1
[23] = Growth inhibition of human SF295 cells after 48 hrs by sulforhodamine B assay; conditions: SF-295, 48 h; outline: as §1
[24] = Growth inhibition of human LOXIMVI cells after 48 hrs by sulforhodamine B assay; conditions: LOX IMVI; outline: as §1
[25] = Growth inhibition of human HCT116 cells after 48 hrs by sulforhodamine B assay; conditions: HCT-116, 48 h; outline: as §1
[26] = system: KM12; test: Growth inhibition of human KM12 cells after 48 hrs by sulforhodamine B assay; conditions: KM12, 48 h; outline: as §1
[27] = Growth inhibition of human OVCAR3 cells after 48 hrs by sulforhodamine B assay; conditions: OVCAR-3, 48 h; outline: as §2
[28] = system: SK-MEL-2; test: Growth inhibition of human SK-MEL-2 cells after 48 hrs by sulforhodamine B assay; conditions: SK-MEL-2, 48 h; outline: as §1
[29] = Growth inhibition of human SNB75 cells after 48 hrs by sulforhodamine B assay; conditions: SNB-75, 48 h; outline: as §1
[30] = system: SR; test: Growth inhibition of human SR cells after 48 hrs by sulforhodamine B assay; outline: as §1
[31] = Growth inhibition of human RPMI8226 cells after 48 hrs by sulforhodamine B assay; conditions: RPMI-8226, 48 h; outline: as §1
[32] = Growth inhibition of human NCI-ADR-RES cells after 48 hrs by sulforhodamine B assay; outline: as §1
[33] = Growth inhibition of human SKOV3 cells after 48 hrs by sulforhodamine B assay; conditions: SK-OV-3, 48 h; outline: as §1
[34] = Growth inhibition of human HCT15 cells after 48 hrs by sulforhodamine B assay; conditions: HCT-15, 48 h; outline: as §1
[35] = Growth inhibition of human HCC2998 cells after 48 hrs by sulforhodamine B assay; conditions: HCC 2998, 48 h; outline: as §1
[36] = system: MDA-MB-435; test: Growth inhibition of human MDA-MB-435 cells after 48 hrs by sulforhodamine B assay; conditions: MDA-MB-435, 48 h; outline: as §2
[37] = system: CCRF-CEM; test: Growth inhibition of human CCRF-CEM cells after 48 hrs by sulforhodamine B assay; outline: as §1
[38] = read-out: LD50 (the source's name)

## COc1cc(-c2n[nH]nc2-c2ccc3ccccc3n2)cc(OC)c1OC
[1]
  GI50: 26 nM
[1]; [38]
  CC50: > 100000 nM
[2]
  GI50: 81 nM
[2]; [38]
  CC50: > 100000 nM
[3]
  GI50: 43 nM
[3]; [38]
  CC50: > 100000 nM
[4]
  GI50: 47 nM
[4]; read-out: LD50
  LC50 (concentration killing 50% of cells): > 100000 nM
[5]
  GI50: 65 nM
[5]; [38]
  CC50: > 100000 nM
[6]
  GI50: 38 nM
[6]; [38]
  CC50: > 100000 nM
[7]
  GI50: 46 nM
[7]; [38]
  CC50: > 100000 nM
[8]
  GI50: 30 nM
[8]; [38]
  CC50: > 100000 nM
[9]
  GI50: 27 nM
[9]; [38]
  CC50: > 100000 nM
[10]
  GI50: 43 nM
[10]; read-out: LD50
  LC50 (concentration killing 50% of cells): > 100000 nM
[11]
  GI50: 228 nM
[11]; [38]
  CC50: > 100000 nM
[12]
  GI50: 13 nM
[12]; [38]
  CC50: > 100000 nM
[13]
  GI50: 214 nM
[13]; read-out: LD50
  LC50 (concentration killing 50% of cells): > 100000 nM
[14]
  GI50: 503 nM
[14]; [38]
  CC50: > 100000 nM
[15]
  GI50: 65 nM
[15]; read-out: LD50
  LC50 (concentration giving 50% cell kill): > 100000 nM
[16]
  GI50: 27 nM
[16]; [38]
  CC50: > 100000 nM
[17]
  GI50: 33 nM
[17]; read-out: LD50
  LC50 (50% net cell kill): > 100000 nM
[18]
  GI50: 99 nM
[18]; [38]
  CC50: > 100000 nM
[19]
  GI50: 37 nM
[19]; [38]
  CC50: > 100000 nM
[20]
  GI50: 54 nM
[20]; [38]
  CC50: > 100000 nM
[21]
  GI50: 94 nM
[21]; [38]
  CC50: > 100000 nM
[22]
  GI50: 35 nM
[22]; [38]
  CC50: > 100000 nM
[23]
  GI50: 14 nM
[23]; [38]
  CC50: > 100000 nM
[24]
  GI50: 65 nM
[24]; [38]
  CC50: > 100000 nM
[25]
  GI50: 40 nM
[25]; [38]
  CC50: > 100000 nM
[26]
  GI50: 35 nM
[26]; read-out: LD50
  LC50 (concentration killing 50% of cells): > 100000 nM
[27]
  GI50: 11 nM
[27]; read-out: LD50
  LC50 (concentration giving 50% net cell kill): > 100000 nM
[28]
  GI50: 27 nM
[28]; [38]
  CC50: > 100000 nM
[29]
  GI50: 16 nM
[29]; [38]
  CC50: > 100000 nM
[30]
  GI50: 21 nM
[30]; read-out: LD50
  LC50 (concentration giving 50% net cell kill): > 100000 nM
[31]
  GI50: 37 nM
[31]; [38]
  CC50: > 100000 nM
[32]
  GI50: 23 nM
[32]; [38]
  CC50: > 100000 nM
[33]
  GI50: 75 nM
[33]; read-out: LD50
  LC50 (concentration killing 50% of cells): > 100000 nM
[34]
  GI50: 37 nM
[34]; [38]
  CC50: > 100000 nM
[35]
  GI50: 230 nM
[35]; [38]
  CC50: > 100000 nM
[36]
  GI50: < 10 nM
[36]; read-out: LD50
  LC50 (concentration killing 50% of cells): > 100000 nM
[37]
  GI50: 37 nM
[37]; read-out: LD50
  LC50 (concentration killing 50% of cells): > 100000 nM
